Laboratory results as given in ChEMBL document CHEMBL4033710, “Synthesis and biological evaluation of kresoxim-methyl analogues as novel inhibitors of hypoxia-inducible factor (HIF)-1 accumulation in cancer cells” (Bioorg Med Chem Lett, 2017).
Activity calls are given as the source filed them. The rule behind the calls is not given here.

Columns and labels:
Assay type in all cases: functional, cell-based
HCT-116 [1] = experiment: Increase in intracellular oxygen content in human HCT116 cells at 5 uM after 6 hrs under hypoxic-condition by mono azo rhodamine/Nuclear-ID Red DNA staining based fluorescence assay
Outline: (§1)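 HCT116 cells treated with compound for 6 h under hypoxia and loaded with the hypoxia-sensitive probe mono azo rhodamine (MAR). MAR fluoresces when its azo group is reduced in hypoxia. Nuclei were counterstained with NUCLEAR-ID Red. The value is the MAR/NUCLEAR-ID fluorescence intensity ratio, compared against a hypoxia control by significance testing.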

HCT-116 [2] = experiment: Cytotoxicity against human HCT116 cells at 0.625 to 10 uM after 72 hrs under hypoxic condition by methylene blue staining based assay
HCT-116 [3] = experiment: Inhibition of hypoxia-induced HIF1-alpha accumulation in human HCT116 cells after 6 hrs by immunoblot analysis
Outline: (§2)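 HCT116 cells incubated under hypoxia for 6 h with each compound. HIF-1α protein was detected by immunoblot with specific antibodies, using β-tubulin as loading reference.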

HCT-116 [4] = experiment: Cytotoxicity against human HCT116 cells after 72 hrs by methylene blue staining based assay; details: HCT-116, 72 h
Outline: (§3)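 HCT116 cells exposed to each analogue for 72 h. Viability read out by methylene blue staining.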

HCT-116 [5] = experiment: Increase in intracellular oxygen content in human HCT116 cells after 6 hrs under hypoxic-condition by mono azo rhodamine/ Nuclear-ID Red DNA staining based fluorescence assay; outline: as §1
HCT-116 [6] = experiment: Inhibition of hypoxia-induced HIF1-alpha accumulation in human HCT116 cells at 5 uM after 6 hrs by immunoblot analysis; outline: as §2
HCT-116 [7] = experiment: Cytotoxicity against human HCT116 cells at 0.625 to 10 uM after 72 hrs by methylene blue staining based assay; outline: as §3

For CO/N=C/c1ccc(OC)c(OCc2ccccc2/C(=N\OC)C(=O)OC)c1, the Activity (HCT-116 [1]) was “Active”.

In the case of CO/N=C(\C)c1cccc(OCc2ccccc2/C(=N\OC)C(=O)OC)c1, the Activity (HCT-116 [1]) is reported as “Active”.

For CO/N=C(/C(=O)OC)c1ccccc1COc1cccc(OCc2cc(C(F)(F)F)cc(C(F)(F)F)c2)c1, the Activity (HCT-116 [2]) was “Active”, the inhibition (HCT-116 [3]) was “Dose-dependent effect” and the IC50 (HCT-116 [4]) was 1360 nM. The Activity (HCT-116 [1]) was “Active”.

With CO/N=C(/C(=O)OC)c1ccccc1COc1cccc(OCc2ccc(Cl)cc2)c1 the Activity (HCT-116 [5]) was “Dose-dependent effect”, the Activity (HCT-116 [2]) was “Active” and the inhibition (HCT-116 [3]) was “Dose-dependent effect”. It also gave an IC50 (HCT-116 [4]) of 1620 nM.

CO/N=C(/C(=O)OC)c1ccccc1COc1cccc(O)c1 was tested, and the Activity (HCT-116 [1]) was “Active”.

CO/N=C(/C(=O)OC)c1ccccc1COc1cccc(OCC#N)c1 was tested, and the Activity (HCT-116 [2]) was “inactive”, the inhibition (HCT-116 [6]) was “inactive” and the Activity (HCT-116 [7]) was “inactive”. The Activity (HCT-116 [1]) was “inactive”.

For CO/N=C(/C(=O)OC)c1ccccc1COc1cccc(OCc2ccccc2)c1, the Activity (HCT-116 [1]) was “Active”.

For C=Cc1ccc(COc2cccc(OCc3ccccc3/C(=N\OC)C(=O)OC)c2)cc1, the Activity (HCT-116 [2]) was “Active”, the inhibition (HCT-116 [3]) was “Dose-dependent effect” and the IC50 (HCT-116 [4]) was 1260 nM. For the same compound, the Activity (HCT-116 [1]) was “Active”.

In the case of CO/N=C/c1cccc(OCc2ccccc2/C(=N\OC)C(=O)OC)c1, the Activity (HCT-116 [1]) is reported as “Active”.
